# From ChEMBL document CHEMBL3244396, “Synthesis and antileukemic activity of 5-substituted 2,3-dihydro-6,7-bis(hydroxymethyl)-1H-pyrrolizine diesters” (J Med Chem, 1977)
# Key:
# Mus musculus [1] = assay: Toxicity in female BDF1 mouse allografted with mouse P388 cells assessed as animal survival at 25 mg/kg, ip administered daily for 9 days as Klucel suspension starting 24 hrs after tumor inoculation; format: organism-based; set-up: dose 25 mg/kg, route intraperitoneal; conditions: in vivo
# Procedure, shortened: (§1)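 P-388 leukemia ascitic fluid inoculated ip. Compound given ip as a suspension in Klucel (hydroxypropylcellulose), once daily for nine doses beginning 24 h post-inoculation. Acute toxicity assessed as toxicity-day survivors per group. Survival was followed up to 30 days, with 30-day survival counted as "cure". Follows NCI screening protocols.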
# L1210 [2] = assay: Antileukemic activity against mouse L1210 cells allografted in female BDF1 mouse assessed as host mean survival time at 200 mg/kg, ip administered daily for 9 days as Klucel suspension starting 24 hrs after tumor inoculation relative to control; format: functional; conditions: route intraperitoneal
# Procedure, shortened: (§2)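 L1210 leukemia given as an ascitic fluid cell inoculum, ip, to mice of the strain and sex in each line. Test material was given ip for nine daily doses starting 24 h after inoculation, in a Klucel (hydroxypropylcellulose) suspension. Read-out is mean survival time as %T/C versus controls, with >125 taken as significant.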
# Mus musculus [3] = assay: Toxicity in female BDF1 mouse allografted with mouse L1210 cells assessed as animal survival at 50 mg/kg, ip administered daily for 9 days as Klucel suspension starting 24 hrs after tumor inoculation measured on fifth day; format: organism-based; set-up: dose 50 mg/kg, route intraperitoneal; conditions: in vivo
# Procedure, shortened: (§3)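 L1210 leukemia passaged as ascitic fluid and inoculated ip. Test agent given ip as a Klucel (hydroxypropylcellulose) suspension, nine daily doses starting 24 h after tumor inoculation. Acute toxicity read as toxicity-day survivors per group (out of 6), recorded on day 5. Animal weight difference T − C was also recorded. Follows NCI screening protocols.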
# Mus musculus [4] = assay: Toxicity in female BDF1 mouse allografted with mouse L1210 cells assessed as animal survival at 25 mg/kg, ip administered daily for 9 days as Klucel suspension starting 24 hrs after tumor inoculation measured on fifth day; format: organism-based; set-up: dose 25 mg/kg, route intraperitoneal; conditions: in vivo; procedure, shortened: as §3
# L1210 [5] = assay: Antileukemic activity against mouse L1210 cells allografted in female BDF1 mouse assessed as change in body weight at 50 mg/kg, ip administered daily for 9 days as Klucel suspension starting 24 hrs after tumor inoculation; format: functional; conditions: route intraperitoneal
# Procedure, shortened: (§4)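 Ascitic fluid carrying L1210 cells was inoculated ip. Compound was given ip as a Klucel (hydroxypropylcellulose) suspension in nine daily doses, starting 24 h after inoculation. Body-weight difference (treated minus control) was recorded on day 5. Survival was scored as %T/C of mean survival time.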
# Mus musculus [6] = assay: Toxicity in female CDF1 mouse allografted with mouse P388 cells assessed as animal survival at 50 mg/kg, ip administered daily for 9 days as Klucel suspension starting 24 hrs after tumor inoculation; format: organism-based; set-up: dose 50 mg/kg, route intraperitoneal; conditions: in vivo; procedure, shortened: as §1
# L1210 [7] = assay: Antileukemic activity against mouse L1210 cells allografted in female BDF1 mouse assessed as change in body weight at 100 mg/kg, ip administered daily for 9 days as Klucel suspension starting 24 hrs after tumor inoculation; format: functional; conditions: route intraperitoneal; procedure, shortened: as §4
# Mus musculus [8] = assay: Toxicity in female BDF1 mouse allografted with mouse L1210 cells assessed as animal survival at 100 mg/kg, ip administered daily for 9 days as Klucel suspension starting 24 hrs after tumor inoculation measured on fifth day; format: organism-based; set-up: dose 100 mg/kg, route intraperitoneal; conditions: in vivo
# Procedure, shortened: (§5)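 Female BDF1 mice bearing ip ascitic L1210 inoculum got nine daily ip doses in a Klucel suspension, starting 24 h after tumor inoculation. Toxicity was scored as toxicity-day survivors out of the group, recorded on the fifth day. Animal weight difference (T − C) was also tabulated.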
# Mus musculus [9] = assay: Toxicity in female CDF1 mouse allografted with mouse P388 cells assessed as animal survival at 100 mg/kg, ip administered daily for 9 days as Klucel suspension starting 24 hrs after tumor inoculation; format: organism-based; set-up: dose 100 mg/kg, route intraperitoneal; conditions: in vivo; procedure, shortened: as §1
# P388 [10] = assay: Antitumor activity against mouse P388 cells allografted in female CDF1 mouse assessed as disease cures by measuring 30-days host survival at 50 mg/kg, ip administered daily for 9 days as Klucel suspension starting 24 hrs after tumor inoculation relative to control; format: functional; conditions: route intraperitoneal
# Procedure, shortened: (§6)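 P388 leukemia given as an ascitic fluid cell inoculum, ip, to mice of the strain and sex in each line. Nine daily ip doses were given in a Klucel (hydroxypropylcellulose) suspension, starting 24 h after inoculation. Read-out is median survival time as %T/C, with >125 taken as significant; a "cure" means 30-day survival.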
# P388 [11] = assay: Antitumor activity against mouse P388 cells allografted in female CDF1 mouse assessed as change in body weight at 200 mg/kg, ip administered daily for 9 days as Klucel suspension starting 24 hrs after tumor inoculation; format: functional; conditions: route intraperitoneal
# Procedure, shortened: (§7)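 Ascitic fluid carrying P388 cells was inoculated ip. Compound was given ip in nine daily doses, starting 24 h after inoculation, in Klucel (hydroxypropylcellulose) suspension or in saline with Tween-80. Body-weight difference (treated minus control) was recorded on day 5. Survival was scored as %T/C of median survival time, and 30-day survival counted as cure.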
# P388 [12] = assay: Antitumor activity against mouse P388 cells allografted in female CDF1 mouse assessed as change in body weight at 100 mg/kg, ip administered daily for 9 days as Klucel suspension starting 24 hrs after tumor inoculation; format: functional; conditions: route intraperitoneal; procedure, shortened: as §7
# L1210 [13] = assay: Antileukemic activity against mouse L1210 cells allografted in female BDF1 mouse assessed as change in body weight at 25 mg/kg, ip administered daily for 9 days as Klucel suspension starting 24 hrs after tumor inoculation; format: functional; conditions: route intraperitoneal; procedure, shortened: as §4
# P388 [14] = assay: Antitumor activity against mouse P388 cells allografted in female CDF1 mouse assessed as disease cures by measuring 30-days host survival at 100 mg/kg, ip administered daily for 9 days as Klucel suspension starting 24 hrs after tumor inoculation relative to control; format: functional; conditions: route intraperitoneal; procedure, shortened: as §6
# P388 [15] = assay: Antitumor activity against mouse P388 cells allografted in female BDF1 mouse assessed as disease cures by measuring 30-days host survival at 25 mg/kg, ip administered daily for 9 days as Klucel suspension starting 24 hrs after tumor inoculation relative to control; format: functional; conditions: route intraperitoneal; procedure, shortened: as §6
# L1210 [16] = assay: Antileukemic activity against mouse L1210 cells allografted in female BDF1 mouse assessed as change in body weight at 12.5 mg/kg, ip administered daily for 9 days as Klucel suspension starting 24 hrs after tumor inoculation; format: functional; conditions: route intraperitoneal; procedure, shortened: as §4
# P388 [17] = assay: Antitumor activity against mouse P388 cells allografted in female BDF1 mouse assessed as change in body weight at 12.5 mg/kg, ip administered daily for 9 days as Klucel suspension starting 24 hrs after tumor inoculation; format: functional; conditions: route intraperitoneal; procedure, shortened: as §7
# P388 [18] = assay: Antitumor activity against mouse P388 cells allografted in female BDF1 mouse assessed as disease cures by measuring 30-days host survival at 12.5 mg/kg, ip administered daily for 9 days as Klucel suspension starting 24 hrs after tumor inoculation relative to control; format: functional; conditions: route intraperitoneal; procedure, shortened: as §6
# L1210 [19] = assay: Antileukemic activity against mouse L1210 cells allografted in female BDF1 mouse assessed as host mean survival time at 25 mg/kg, ip administered daily for 9 days as Klucel suspension starting 24 hrs after tumor inoculation relative to control; format: functional; conditions: route intraperitoneal; procedure, shortened: as §2
# [20] = Cytotoxicity against human 9KB cells treated as ethanol solution; format: functional; conditions: read-out: ED50 (the source's name)
# Procedure, shortened: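 Compound applied as an ethanol solution; activity read out as ED50 under the general screening protocol.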
# L1210 [21] = assay: Antileukemic activity against mouse L1210 cells allografted in female BDF1 mouse assessed as change in body weight at 200 mg/kg, ip administered daily for 9 days as Klucel suspension starting 24 hrs after tumor inoculation; format: functional; conditions: route intraperitoneal; procedure, shortened: as §4
# L1210 [22] = assay: Antileukemic activity against mouse L1210 cells allografted in female BDF1 mouse assessed as host mean survival time at 100 mg/kg, ip administered daily for 9 days as Klucel suspension starting 24 hrs after tumor inoculation relative to control; format: functional; conditions: route intraperitoneal; procedure, shortened: as §2
# Mus musculus [23] = assay: Toxicity in female BDF1 mouse allografted with mouse P388 cells assessed as animal survival at 12.5 mg/kg, ip administered daily for 9 days as Klucel suspension starting 24 hrs after tumor inoculation; format: organism-based; set-up: dose 12.5 mg/kg, route intraperitoneal; conditions: in vivo; procedure, shortened: as §1
# L1210 [24] = assay: Antileukemic activity against mouse L1210 cells allografted in female BDF1 mouse assessed as host mean survival time at 50 mg/kg, ip administered daily for 9 days as Klucel suspension starting 24 hrs after tumor inoculation relative to control; format: functional; conditions: route intraperitoneal; procedure, shortened: as §2
# P388 [25] = assay: Antitumor activity against mouse P388 cells allografted in female CDF1 mouse assessed as change in body weight at 50 mg/kg, ip administered daily for 9 days as Klucel suspension starting 24 hrs after tumor inoculation; format: functional; conditions: route intraperitoneal; procedure, shortened: as §7
# Mus musculus [26] = assay: Toxicity in female BDF1 mouse allografted with mouse L1210 cells assessed as animal survival at 12.5 mg/kg, ip administered daily for 9 days as Klucel suspension starting 24 hrs after tumor inoculation measured on fifth day; format: organism-based; set-up: dose 12.5 mg/kg, route intraperitoneal; conditions: in vivo; procedure, shortened: as §5
# P388 [27] = assay: Antitumor activity against mouse P388 cells allografted in female BDF1 mouse assessed as change in body weight at 25 mg/kg, ip administered daily for 9 days as Klucel suspension starting 24 hrs after tumor inoculation; format: functional; conditions: route intraperitoneal; procedure, shortened: as §7
# L1210 [28] = assay: Antileukemic activity against mouse L1210 cells allografted in female BDF1 mouse assessed as host mean survival time at 12.5 mg/kg, ip administered daily for 9 days as Klucel suspension starting 24 hrs after tumor inoculation relative to control; format: functional; conditions: route intraperitoneal; procedure, shortened: as §2
# Mus musculus [29] = assay: Toxicity in female CDF1 mouse allografted with mouse P388 cells assessed as animal survival at 200 mg/kg, ip administered daily for 9 days as Klucel suspension starting 24 hrs after tumor inoculation; format: organism-based; set-up: dose 200 mg/kg, route intraperitoneal; conditions: in vivo; procedure, shortened: as §1
structure (smiles),measurement,setting,value
CC(=O)OCc1c(COC(C)=O)c(-c2ccc(Cl)cc2)n2c1CCC2,Activity,Mus musculus [1],Non-toxic
same,T/C,L1210 [2],64%
same,Activity,Mus musculus [3],Non-toxic
same,Activity,Mus musculus [4],Non-toxic
same,Activity,L1210 [5],-1.8 g
same,Activity,Mus musculus [6],Non-toxic
same,Activity,L1210 [7],-3.8 g
same,Activity,Mus musculus [8],Non-toxic
same,Activity,Mus musculus [9],Non-toxic
same,T/C,P388 [10],118%
same,Activity,P388 [11],0.5 g
same,Activity,P388 [12],-3.3 g
same,Activity,L1210 [13],0.6 g
same,T/C,P388 [14],66%
same,T/C,P388 [15],123%
same,Activity,L1210 [16],0.7 g
same,Activity,P388 [17],-0.6 g
same,T/C,P388 [18],119%
same,T/C,L1210 [19],102%
same,EC50,[20],> 2.8 µg/mL
same,Activity,L1210 [21],-3.8 g
same,T/C,L1210 [22],76%
same,Activity,Mus musculus [23],Non-toxic
same,T/C,L1210 [24],117%
same,Activity,P388 [25],-1.9 g
same,Activity,Mus musculus [26],Non-toxic
same,Activity,P388 [27],-0.2 g
same,T/C,L1210 [28],95%
same,Activity,Mus musculus [29],Toxic
